This note sets out measurements from ChEMBL document CHEMBL4196201, “Discovery of N-(4-{[5-Fluoro-7-(2-methoxyethoxy)quinazolin-4-yl]amino}phenyl)-2-[4-(propan-2-yl)-1 H-1,2,3-triazol-1-yl]acetamide (AZD3229), a Potent Pan-KIT Mutant Inhibitor for the Treatment of Gastrointestinal Stromal Tumors” (J Med Chem, 2018).

Data set [1] in a line: Cytotoxicity in mouse parental BA/F3 cells incubated for 72 hrs by MTS assay. It counts as cell-based, BaF3.
Data set [2] has as its target Platelet-derived growth factor receptor beta (Homo sapiens) (UniProt P09619). The data set can be described thus: Inhibition of TEL-fused PDGFRbeta (unknown origin) transfected in mouse BA/F3 cells assessed as inhibition of cell growth incubated for 72 hrs by MTS assay. It counts as cell-based. (Formazan colour is commonly taken as a measure of viable cells.)
Data set [3] concerns BaF3. The data set can be described thus: Antitumor activity against mouse BA/F3 cells expressing Kit exon 11 deletion (557 to 558 residues) and D816H mutant (unknown origin) allografted in CB17 SCID mouse assessed as inhibition of tumor growth at 300 mg/kg, po qd measured on last day of dosing. The format is functional. The settings on record: read-out: TGI. Put shortly:
(§1)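 Ba/F3 cells bearing the KIT exon 11 del/D816H or exon 11 del/V654A mutation were grown as allografts in mice. Compounds were given p.o. once (QD) or twice daily (BD), and vehicle was given BD p.o. Tumor growth inhibition and regression (%) were taken on the last day of dosing. p-values were calculated relative to vehicle.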

The subject of data set [4] is BaF3. Description: Antitumor activity against mouse BA/F3 cells expressing Kit exon 11 deletion (557 to 558 residues) and V654 mutant (unknown origin) allografted in CB17 SCID mouse assessed as inhibition of tumor growth at 300 mg/kg, po qd measured on last day of dosing. It counts as functional. The settings on record: read-out: TGI. The procedure, abridged:
as §1

Data set [5] has as its system BaF3. The data set can be described thus: Antitumor activity against mouse BA/F3 cells expressing Kit exon 11 deletion (557 to 558 residues) and D816H mutant (unknown origin) allografted in CB17 SCID mouse assessed as tumor regression at 300 mg/kg, po qd measured on last day of dosing. It counts as functional. Put shortly: as §1
The subject of data set [6] is BaF3. The data set can be described thus: Antitumor activity against mouse BA/F3 cells expressing Kit exon 11 deletion (557 to 558 residues) and V654 mutant (unknown origin) allografted in CB17 SCID mouse assessed as tumor regression at 300 mg/kg, po qd measured on last day of dosing. The format is functional. Put shortly:
as §1

For data set [7], the system named is Mast/stem cell growth factor receptor Kit (Homo sapiens), P10721 [UNDEFINED MUTATION].
Data set [8] addresses Mast/stem cell growth factor receptor Kit (Homo sapiens) (UniProt P10721).
The target is the same in data set [9]. This is another data set of the same source.
Data set [10] shares this target. This is another data set of the same source.
The target is the same in data set [11]. This is another data set of the same source.
In data set [12] the test system is Mast/stem cell growth factor receptor Kit (Homo sapiens), P10721 [UNDEFINED MUTATION]. This is another data set of the same source.
For data set [13] the test system is unchanged. The source holds these as a separate data set.
Data set [14] shares this test system. This is another data set of the same source.
Data set [15] concerns Mast/stem cell growth factor receptor Kit (Homo sapiens), P10721 [V560D].
Data set [16] relates to Mast/stem cell growth factor receptor Kit (Homo sapiens), P10721 [V560D,D816H].
Data set [17] deals with Platelet-derived growth factor receptor alpha (Homo sapiens), P16234 [V561D,D842V].
Data set [18] relates to BaF3. Description: Antitumor activity against mouse BA/F3 cells expressing Kit exon 11 deletion (557 to 558 residues) and D816H mutant (unknown origin) allografted in CB17 SCID mouse assessed as inhibition of tumor growth at 100 mg/kg, po qd measured on last day of dosing. The settings on record: read-out: TGI. It counts as functional. Put shortly:
as §1

Data set [19] concerns BaF3. Description: Antitumor activity against mouse BA/F3 cells expressing Kit exon 11 deletion (557 to 558 residues) and D816H mutant (unknown origin) allografted in CB17 SCID mouse assessed as tumor regression at 100 mg/kg, po qd measured on last day of dosing. The format is functional. The procedure, abridged:
as §1

In data set [20] the test system is Mast/stem cell growth factor receptor Kit (Homo sapiens), P10721 [UNDEFINED MUTATION]. This is another data set of the same source.
For data set [21] the test system is unchanged. The source holds these as a separate data set.
In data set [22] the target is Vascular endothelial growth factor receptor 2 (Homo sapiens) (UniProt P35968).
Data set [23] deals with Mast/stem cell growth factor receptor Kit (Homo sapiens) (UniProt P10721). The source holds these as a separate data set.
The test system of data set [24] is Mast/stem cell growth factor receptor Kit (Homo sapiens), P10721 [UNDEFINED MUTATION]. The source holds these as a separate data set.
Data set [25] concerns Mast/stem cell growth factor receptor Kit (Homo sapiens), P10721 [V560D,V654A].
The subject of data set [26] is Mast/stem cell growth factor receptor Kit (Homo sapiens), P10721 [D816V].
Data set [27] addresses Platelet-derived growth factor receptor alpha (Homo sapiens) (UniProt P16234).
The test system of data set [28] is BaF3. Description: Antitumor activity against mouse BA/F3 cells expressing Kit exon 11 deletion (557 to 558 residues) and V654 mutant (unknown origin) allografted in CB17 SCID mouse assessed as inhibition of tumor growth at 80 mg/kg, po qd measured on last day of dosing. The settings on record: read-out: TGI. It counts as functional. The procedure, abridged:
as §1

Data set [29] relates to BaF3. Description: Antitumor activity against mouse BA/F3 cells expressing Kit exon 11 deletion (557 to 558 residues) and V654 mutant (unknown origin) allografted in CB17 SCID mouse assessed as tumor regression at 80 mg/kg, po qd measured on last day of dosing. It counts as functional. Put shortly: as §1

Structures are written as SMILES.

Chain of Mast/stem cell growth factor receptor Kit (Homo sapiens), P10721 [V560D,D816H] (P10721 whole entry V560D/D816H): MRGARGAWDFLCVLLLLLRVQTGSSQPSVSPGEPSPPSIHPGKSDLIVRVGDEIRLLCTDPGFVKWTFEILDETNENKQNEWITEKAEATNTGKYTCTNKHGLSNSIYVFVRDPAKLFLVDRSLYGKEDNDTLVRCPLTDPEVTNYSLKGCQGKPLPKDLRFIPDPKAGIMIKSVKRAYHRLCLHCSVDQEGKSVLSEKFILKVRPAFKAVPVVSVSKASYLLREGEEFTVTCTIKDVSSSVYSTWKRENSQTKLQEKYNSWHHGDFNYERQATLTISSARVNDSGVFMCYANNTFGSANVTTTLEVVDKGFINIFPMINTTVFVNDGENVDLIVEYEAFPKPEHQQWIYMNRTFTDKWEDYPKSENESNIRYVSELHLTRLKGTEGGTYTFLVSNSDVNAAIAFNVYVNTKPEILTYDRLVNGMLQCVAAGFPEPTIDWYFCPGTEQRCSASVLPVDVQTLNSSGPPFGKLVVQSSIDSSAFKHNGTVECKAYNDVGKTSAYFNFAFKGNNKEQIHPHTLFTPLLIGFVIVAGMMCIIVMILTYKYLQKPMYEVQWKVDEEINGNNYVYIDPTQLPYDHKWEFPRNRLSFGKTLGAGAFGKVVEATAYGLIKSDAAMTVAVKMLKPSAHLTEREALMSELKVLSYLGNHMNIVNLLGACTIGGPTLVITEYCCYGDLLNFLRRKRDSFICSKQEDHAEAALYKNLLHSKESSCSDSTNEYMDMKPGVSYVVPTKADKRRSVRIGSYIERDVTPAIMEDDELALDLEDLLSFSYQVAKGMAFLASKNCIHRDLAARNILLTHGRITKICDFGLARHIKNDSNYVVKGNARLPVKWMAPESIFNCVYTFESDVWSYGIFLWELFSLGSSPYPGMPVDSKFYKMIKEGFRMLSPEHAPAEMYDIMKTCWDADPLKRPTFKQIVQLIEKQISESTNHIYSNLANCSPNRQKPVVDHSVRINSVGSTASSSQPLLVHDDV
Chain of Platelet-derived growth factor receptor beta (Homo sapiens) (P09619 whole entry, the tested form may be a part): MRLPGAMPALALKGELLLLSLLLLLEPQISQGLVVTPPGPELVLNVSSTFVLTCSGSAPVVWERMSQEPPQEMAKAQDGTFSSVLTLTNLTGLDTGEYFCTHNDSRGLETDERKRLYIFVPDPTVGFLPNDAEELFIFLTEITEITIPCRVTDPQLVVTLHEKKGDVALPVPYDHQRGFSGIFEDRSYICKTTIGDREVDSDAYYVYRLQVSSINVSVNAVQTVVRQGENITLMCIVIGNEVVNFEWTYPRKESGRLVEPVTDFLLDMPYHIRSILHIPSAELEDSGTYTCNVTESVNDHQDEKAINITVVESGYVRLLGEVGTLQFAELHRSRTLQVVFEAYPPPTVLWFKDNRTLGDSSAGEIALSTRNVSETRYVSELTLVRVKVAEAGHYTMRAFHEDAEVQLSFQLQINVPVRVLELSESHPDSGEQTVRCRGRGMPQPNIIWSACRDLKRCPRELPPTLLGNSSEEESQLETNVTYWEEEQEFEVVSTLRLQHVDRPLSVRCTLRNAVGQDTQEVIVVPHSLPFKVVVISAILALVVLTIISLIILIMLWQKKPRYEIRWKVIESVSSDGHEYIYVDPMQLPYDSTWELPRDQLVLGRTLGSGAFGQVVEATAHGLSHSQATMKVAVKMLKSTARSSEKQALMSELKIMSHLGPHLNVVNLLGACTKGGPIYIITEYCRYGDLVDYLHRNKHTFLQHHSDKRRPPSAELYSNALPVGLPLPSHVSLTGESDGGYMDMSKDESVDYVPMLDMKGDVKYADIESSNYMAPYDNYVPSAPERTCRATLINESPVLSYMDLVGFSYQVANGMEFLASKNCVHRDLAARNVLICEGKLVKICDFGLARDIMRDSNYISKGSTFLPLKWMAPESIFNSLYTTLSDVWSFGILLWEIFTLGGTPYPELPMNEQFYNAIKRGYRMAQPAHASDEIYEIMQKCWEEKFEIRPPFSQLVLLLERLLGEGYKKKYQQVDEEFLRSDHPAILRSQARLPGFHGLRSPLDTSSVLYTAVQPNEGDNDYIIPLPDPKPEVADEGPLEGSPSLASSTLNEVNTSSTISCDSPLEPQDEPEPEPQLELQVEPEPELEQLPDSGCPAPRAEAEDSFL
Chain of Mast/stem cell growth factor receptor Kit (Homo sapiens) (P10721 whole entry): as the sequence (P10721 whole entry V560D/D816H) above, with D560V, H816D counted along it
Chain of Mast/stem cell growth factor receptor Kit (Homo sapiens), P10721 [UNDEFINED MUTATION] (P10721 whole entry, looked up, stated change not applied): as the sequence (P10721 whole entry V560D/D816H) above, with D560V, H816D counted along it
Chain of Platelet-derived growth factor receptor alpha (Homo sapiens), P16234 [V561D,D842V] (P16234 whole entry V561D/D842V, the tested form may be a part): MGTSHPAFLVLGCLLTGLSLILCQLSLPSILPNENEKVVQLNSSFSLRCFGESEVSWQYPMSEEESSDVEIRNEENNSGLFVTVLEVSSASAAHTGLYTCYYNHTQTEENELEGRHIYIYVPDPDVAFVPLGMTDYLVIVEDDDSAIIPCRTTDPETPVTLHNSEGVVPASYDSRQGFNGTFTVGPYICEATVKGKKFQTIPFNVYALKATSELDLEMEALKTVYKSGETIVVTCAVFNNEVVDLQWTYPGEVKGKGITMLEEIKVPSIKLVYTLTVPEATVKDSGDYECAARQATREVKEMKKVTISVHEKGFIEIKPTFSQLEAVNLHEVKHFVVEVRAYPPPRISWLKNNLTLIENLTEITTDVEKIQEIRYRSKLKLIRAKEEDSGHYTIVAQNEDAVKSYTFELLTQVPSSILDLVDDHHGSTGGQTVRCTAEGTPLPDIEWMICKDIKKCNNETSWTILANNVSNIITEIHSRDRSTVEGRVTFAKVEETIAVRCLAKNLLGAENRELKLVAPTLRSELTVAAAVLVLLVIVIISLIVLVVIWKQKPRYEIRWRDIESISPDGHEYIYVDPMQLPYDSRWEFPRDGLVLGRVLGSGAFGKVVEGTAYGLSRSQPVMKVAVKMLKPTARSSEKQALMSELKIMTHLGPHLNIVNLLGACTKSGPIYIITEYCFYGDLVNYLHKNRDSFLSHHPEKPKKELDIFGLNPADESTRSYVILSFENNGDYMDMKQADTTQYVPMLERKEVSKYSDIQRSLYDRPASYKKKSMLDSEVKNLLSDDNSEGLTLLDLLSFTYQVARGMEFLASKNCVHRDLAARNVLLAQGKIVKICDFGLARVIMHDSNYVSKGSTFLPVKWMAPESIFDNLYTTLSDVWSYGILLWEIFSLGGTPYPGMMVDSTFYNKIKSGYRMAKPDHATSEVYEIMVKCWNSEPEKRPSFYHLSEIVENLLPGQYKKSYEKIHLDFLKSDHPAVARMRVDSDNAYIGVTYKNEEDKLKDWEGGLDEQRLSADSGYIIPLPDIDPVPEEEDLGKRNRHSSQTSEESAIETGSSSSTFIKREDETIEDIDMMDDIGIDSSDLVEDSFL

The GI50 is the concentration that inhibits growth by half. Regarding `Cc1ccc(NC(=O)c2ccc(CN3CCN(C)CC3)cc2)cc1Nc1nccc(-c2cccnc2)n1` [IMATINIB], the GI50 at 72 h in data set [1] was greater than 10000 nM. Further, the GI50 in data set [2] was 102 nM; in data set [7] it was 535 to 537 nM; in [8] it was 192 nM; in [9], 3950 nM; in data set [10], 2750 nM; in data set [11], 17 nM. In addition, the GI50 was found to be 216 nM in [12]; 669 nM in data set [13]; 312 nM in data set [14]; 70 nM in data set [15]; 1190 nM in data set [16]; 567 nM in data set [17]. Further, the inhibition in vivo at 300 mg/kg with BaF3 [3] was 43%; in the data set on BaF3 [4], 34%. Further, the Activity in the data set with BaF3 [5] and with BaF3 [6] was 0% each time.

On to `CNC(=O)c1cc(Oc2ccc(NC(=O)Nc3ccc(Cl)c(C(F)(F)F)c3)c(F)c2)ccn1` [REGORAFENIB], for which the GI50 at 72 h in [1] was determined as 9950 nM. For the same molecule, the GI50 is 29 nM in [2]; 231 to 234 nM in [20]; 290 to 297 nM in [7]; 33 nM in [21]; 114 nM in data set [22]; 114 nM in [8]. In addition, the GI50 in [9] was 1270 nM; in data set [10], 833 nM; in data set [23], 943 nM; in [12], 63 nM; in [24] it was 49 nM; in [14], 47 nM. Besides, the GI50 worked out at 108 nM in data set [15]; 549 nM in data set [25]; 834 nM in data set [16]; 2370 nM in data set [26]; 51 nM in data set [27]; 522 nM in data set [17]. For the same molecule, in the data set on BaF3 [18], the inhibition in vivo at 100 mg/kg was greater than 100%. In addition, the Activity in the data set with BaF3 [19] worked out at 39%.

Regarding `CCN(CC)CCNC(=O)c1c(C)[nH]c(/C=C2\C(=O)Nc3ccc(F)cc32)c1C` [SUNITINIB], the GI50 at 72 h in [1] turned out to be 4790 nM. Besides, the GI50 in data set [2] was 114 nM; in data set [7], 398 to 400 nM; in [9] it was 12 nM; in data set [11] it was 4 nM; in data set [12], 214 nM; in [13] it was 782 nM. Moreover, the GI50 in data set [24] came out at 271 nM; in data set [16], 696 nM; in data set [27] it was 30 nM; in data set [17], 631 nM. The inhibition in vivo at 80 mg/kg with BaF3 [28] was greater than 100%. Also, in the data set with BaF3 [29], the Activity came to 87%.
